Compound activity as filed in PubChem BioAssay.
In the library only some 1% were active in any assay of this set; here they are far more common.
FXN GAA850 act = increases GAA850 frataxin promoter reporter activity; HEK293 lucGAA850 FXN promoter luciferase reporter, 24 h; percent of 10 µM SAHA response; activation, % at 6 µM; 0.56% of 360,000 active; AID 540364;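 active = activation above the average of all compounds screened plus 3 SD, cutoff fixed separately per campaign, cut at about 7.5% in these data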;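 note: 0% = DMSO wells and 100% = 10 µM SAHA wells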
Xi reactivation = reactivates the inactive X chromosome in mouse fibroblasts | XiGFP mouse fibroblasts, % GFP-positive cells imaging, 3 d; cells co-treated with 5-aza-dC sensitizer; scaled so ellipticine positive control = 100% | activation, % at 7.58 µM | 0.055% of 360,000 active | AID 743238;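 active = mean normalized replicate activation at least 10% and every replicate at or above 10%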;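 note: 0% = median of on-plate neutral control wells and 100% = ellipticine 6 µM median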
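Material: XiGFP fibroblasts, SV40-immortalized. Buffer or medium: DMEM plus 5-aza-dC sensitizer. Compound: single concentration per compound, delivered by pin transfer. Times: 3 days compound exposure. Controls: ellipticine 6 µM.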
CaV13 FRET inh = Primary screen for inhibitors of IQ motif and Ca2+-dependent inactivation inhibitor domain binding in CACNA1D, Förster resonance energy transfer in living cells, …; HEK cells, CFP/YFP FRET ICDI-IQ, plate reader, 10 min; percent FRET-ratio fall versus neutral wells; AID 743397; inhibition, % at 12.3 µM; 0.098% of 340,000 active;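 active = mean replicate inhibition of at least 30% and at least 1% of replicates passing that level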;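 note: 0% = median of the neutral control wells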
INS-1E GSIS act = GLuc luminescence reporter in INS-1E cells, primary screen for activators of glucose-dependent secretion of insulin. INS-1E GLuc reporter insulin secretion, 2-3 h. activation, % at 16.6 µM. 0.61% of 370,000 active. AID 743287;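 active = lowest replicate activation of at least 40%, so every replicate reaches that level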;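 note: 0% = median of neutral control wells and 100% = median of IBMX positive control wells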
GAA30 FXN cntr = GAA30 FXN promoter activation counter-screen | AID 588350 | HEK293 lucGAA30 FXN promoter luciferase, 24 h; DMSO = 0%, 5 µM ipriflavone = 100% | 66% of 1,900 active | shares compounds with FXN GAA850 act | activation, % at 6 µM;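 active = mean activation above the mean of solvent-only control wells plus 3 SD, cut at about 22% in these data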;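 note: counterscreen of GAA850 promoter hits where activity marks nonselective or luminescence artifacts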
FXN GAA850 conf = confirmation of GAA850 frataxin (FXN) promoter activators | shares compounds with FXN GAA850 act | 86% of 1,900 active | AID 588351 | activation, % at 6 µM | HEK293 lucGAA850 FXN promoter luciferase reporter, 24 h; 100% = activation by SAHA;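 active = mean activation above a set limit taken from the primary screen, cut at about 8% in these data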;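 note: 0% = DMSO wells and 100% = 10 µM SAHA wells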
Numbers without * were called inactive; . = no result given.

SMILES	FXN GAA850 act	Xi reactivation	CaV13 FRET inh	INS-1E GSIS act	GAA30 FXN cntr	FXN GAA850 conf
CC1(Cc2ccc(C(F)(F)F)nc2)C(=O)Nc2cc(-c3ccccc3Cl)ccc21 (configuration not stated)	14*	0	-5	.	12	14*
COc1ccc(S(=O)(=O)NC2CCCC2)cc1Cl	-3	0	-5	21	.	.
OC[C@H]1N[C@@H](CNCC2CCC2)[C@@H]1c1ccc(C2=CCCCC2)cc1	.	0	.	5	.	.
Nc1nc2sc3c(c2c(=O)s1)CCCC3	8.2*	.	-9	21	70*	28*
O=c1c2ccccc2nc(SCc2nc3ccccc3s2)n1CCCO	14*	0	-5	-14	102*	43*
CO[C@H]1CN(C)C(=O)c2cc(NC(=O)Nc3ccccc3)ccc2OC[C@H](C)N(C(=O)CN(C)C)C[C@@H]1C	.	0	.	1	.	.
CCCNC(=O)Nc1ccc2c(c1)OC[C@@H](C)N(C(=O)C1CCCCC1)C[C@@H](C)[C@H](OC)CN(C)C2=O	.	0	.	-16	.	.
COc1ccc2c3c([nH]c2c1)[C@H](CO)N(C(=O)C1CC1)CC31CCN(C)CC1	.	0	.	11	.	.
COc1cccc(OCCNc2cc(N3CCOCC3)ccc2[N+](=O)[O-])c1	10*	0	-5	-34	67*	31*
C=C(C)[C@@H]1C2=CC(C(=O)OC)=C(C[C@H](C(=C)C)[C@H]3O[C@H]3C3=C[C@H]1OC3=O)O2	15*	.	.	.	-44	3
Cc1ccc(-c2nn3c(C)nnc3s2)cc1NC(=O)c1ccco1	14*	0	-2	17	26*	6
CC1=CC(=C2C(=O)c3ccccc3C2=O)C=C(C)N1C	8.2*	.	-7	5	111*	34*
CCC(=O)N[C@@H]1CC[C@H](CC(=O)NCc2ccc(OC)cc2)O[C@H]1CO	.	1	.	14	.	.
CC(=O)N(C(C)=O)c1ncnc2c1c(-c1ccc(Cl)cc1)nn2C(C)(C)C	3	0	-4	-40	.	.
CN(C)c1ccc(N=Nc2ccccc2C(=O)OCC(=O)Nc2ccccc2C(F)(F)F)cc1	7.6*	0	-6	0	73*	23*
Cc1ccc(S(=O)(=O)N[C@@H]2CC[C@@H](CC(=O)N3CCc4ccccc4C3)O[C@@H]2CO)cc1	.	0	.	-5	.	.
Oc1cc(NCc2cccnc2)ccc1-c1nc2ccccc2o1	11*	.	-3	.	81*	44*
CC(=O)NC[C@H]1[C@@H](c2ccc(C3=CCCC3)cc2)[C@@H](CO)N1C(=O)C1CC1	.	0	.	4	.	.
COc1ccc(CCNC(=O)c2cc(-c3ccco3)on2)cc1OC	13*	0	-4	4	77*	34*
O=C(CCS(=O)(=O)c1ccccc1)N(CCCN1CCOCC1)c1nc2c(F)cccc2s1	5	0	-5	-4	.	.
O=S1(=O)N=C(Nc2ccc(N3CCOCC3)c(Cl)c2)c2ccccc21	8.4*	0	-5	2	103*	34*
CCCn1c2ccccc2c2nc3ccccc3nc21	6	.	-4	.	.	.
O=C(N/N=C/c1ccc(O)c([N+](=O)[O-])c1)C1CC1(c1ccccc1)c1ccccc1 (configuration not stated)	10*	0	-4	5	32*	19*
Cc1ccc(O)c(NC2=C(Cl)C(=O)N(Cc3ccccc3)C2=O)c1	8.1*	0	-5	20	21	12*
Cc1noc(C)c1NC(=O)Nc1ccc2c(c1)CC(=O)N([C@H](C)CO)C[C@H](C)[C@H](CN(C)S(=O)(=O)c1ccc(F)cc1)O2	.	0	.	10	.	.
O=C(C[C@@H]1C=C[C@H](NC(=O)c2ccc3c(c2)OCO3)[C@H](CO)O1)NCc1ccc(Cl)cc1	.	0	.	-8	.	.
CO[C@H]1CN(C)C(=O)c2ccc(NC(=O)C3CC3)cc2OC[C@H](C)N(Cc2nccs2)C[C@@H]1C	.	-1	.	0	.	.
